In brackets after ≈: the same amount, converted by molar mass. Activity calls are given as the source filed them. The calls are words filed in the database; no cut-off is given here.

This note sets out measurements from ChEMBL document CHEMBL1147356, “Structure and stereochemistry of pectinolides A-C, novel antimicrobial and cytotoxic 5,6-dihydro-alpha-pyrones from Hyptis pectinata” (1993).

One assay relates to A-431. Briefly: Cytotoxicity against human A431 cells after 72 hrs by sulforhodamine B assay. It counts as functional. As to conditions: A-431, 72 h, read-out: ED50 (the source's name). The method in brief: (§1)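 Log-phase cells treated with five sample concentrations (20.0–0.032 μg/ml) in DMSO for 72 h at 37°, 5% CO₂, 100% humidity. Sulforhodamine B staining quantified cells per well; results given as ED50.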
(In general: In SRB staining, fixed cells bind dye roughly in proportion to their protein.)

Assay [1] can be described thus: Cytotoxicity against human BC1 cells after 72 hrs by sulforhodamine B assay. As to conditions: BC1, 72 h, read-out: ED50 (the source's name). It counts as functional. Summed up:
as §1

For assay [2], the system named is Staphylococcus aureus. Briefly: Antibacterial activity against Staphylococcus aureus ATCC 6538 at < 100 ug/ml after 24 hrs at 37 degC by agar hole-plate diffusion assay. Format: functional, organism-based.
The test system of a further assay is KB. Briefly: Cytotoxicity against human KB cells after 72 hrs by sulforhodamine B assay. It counts as functional. The note with it: read-out: ED50 (the source's name). Summed up: as §1
Assay [3] in a line: Cytotoxicity against human LUC1 cells after 48 hrs by sulforhodamine B assay. It counts as functional. As to conditions: LUC1, 48 h, read-out: ED50 (the source's name). The method in brief: (§2)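 Log-phase cells exposed to five concentrations (20.0–0.032 μg/ml) of sample in DMSO for 48 h at 37°, 5% CO₂, 100% humidity. Cell quantity per well determined by sulforhodamine B staining; ED50 reported.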

The test system of a further assay is LNCaP. Briefly: Cytotoxicity against human LNCAP cells after 72 hrs by sulforhodamine B assay. It counts as functional. As to conditions: read-out: ED50 (the source's name). Summed up: as §1
For assay [4], the system named is Bacillus subtilis. Briefly: Antibacterial activity against Bacillus subtilis ATCC 6633 at < 100 ug/ml after 24 hrs at 37 degC by agar hole-plate diffusion assay. Format: functional, organism-based.
Another assay has as its system HT-1080. Briefly: Cytotoxicity against human HT1080 cells after 48 hrs by sulforhodamine B assay. The note with it: HT-1080, 48 h, read-out: ED50 (the source's name). Format: functional. Summed up: as §2
The next assay relates to P388. Briefly: Cytotoxicity against mouse P388 cells after 48 hrs by sulforhodamine B assay. Format: functional. As to conditions: P388, 48 h, read-out: ED50 (the source's name). Summed up: as §2
For the next assay, the system named is SK-MEL-2. Briefly: Cytotoxicity against human SK-MEL-2 cells after 72 hrs by sulforhodamine B assay. As to conditions: SK-MEL-2, 72 h, read-out: ED50 (the source's name). It counts as functional. Summed up:
as §1

Assay [5] is described as follows: Cytotoxicity against vinblastine-resistant human KBV1 cells after 72 hrs by sulforhodamine B assay. Format: functional. As to conditions: KB-V1, 72 h, read-out: ED50 (the source's name). The method in brief:
as §1

A further assay has as its system ZR-75-1. Briefly: Cytotoxicity against human ZR-75-1 cells after 72 hrs by sulforhodamine B assay. Format: functional. As to conditions: ZR-75-1, 72 h, read-out: ED50 (the source's name). The method in brief: as §1
The subject of assay [6] is Escherichia coli. Briefly: Antibacterial activity against Escherichia coli ATCC 8739 at < 100 ug/ml after 24 hrs at 37 degC by agar hole-plate diffusion assay. Format: functional, organism-based.
Assay [7] relates to Candida albicans. Briefly: Antifungal activity against Candida albicans ATCC 10231 at < 100 ug/ml after 24 hrs at 25 degC by agar hole-plate diffusion assay. Format: functional, organism-based.
Assay [8] relates to Bacillus subtilis. Briefly: Antibacterial activity against Bacillus subtilis ATCC 6633 at 1 mg/ml after 24 hrs at 37 degC by agar hole-plate diffusion assay. Format: functional. As to conditions: ATCC 6633, 24 h, read-out: IZ. The method in brief: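 Agar hole-plate diffusion. Agar plates (15 ml) seeded with 1 ml overnight broth culture (10⁶ bacteria/ml); 11 mm holes filled with 100 μl of pure compound at 1 mg/ml. Streptomycin sulfate (1 mg/ml) as positive control. Duplicate per organism, 24 h at 37°. Inhibition zone diameters measured.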

Assay [9] concerns Candida albicans. Briefly: Antifungal activity against Candida albicans ATCC 10231 by agar diffusion technique. Format: functional. For orientation: In agar diffusion tests the substance spreads into inoculated agar from a disc or well.
Assay [10] concerns Escherichia coli. Briefly: Antibacterial activity against Escherichia coli ATCC 8739 by agar diffusion technique. It counts as functional.
In assay [11] the test system is Staphylococcus aureus. Briefly: Antibacterial activity against Staphylococcus aureus ATCC 6538 after overnight incubation at 37 degC by twofold serial dilution technique. Format: functional. The method in brief: (§3)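 Twofold broth dilution MIC. Sample at 1 mg/ml in MeOH-H2O (1:1), 0.5 ml added to 4.5 ml nutrient broth, then doubling dilutions from 100 to 0.2 μg/ml. Each tube inoculated to 10⁶ organisms/ml final. Duplicate per organism, with solvent and streptomycin control broths.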

Assay [12] relates to Pseudomonas aeruginosa. Briefly: Antibacterial activity against Pseudomonas aeruginosa ATCC 9027 by agar diffusion technique. It counts as functional.
The subject of assay [13] is Pseudomonas aeruginosa. Briefly: Antibacterial activity against Pseudomonas aeruginosa ATCC 9027 at < 100 ug/ml after 24 hrs at 37 degC by agar hole-plate diffusion assay. Format: functional, organism-based.
For assay [14], the system named is Bacillus subtilis. Briefly: Antibacterial activity against Bacillus subtilis ATCC 6633 after overnight incubation at 37 degC by twofold serial dilution technique. Format: functional. Summed up: as §3

Take `CCCC[C@H](OC(C)=O)[C@@H](OC(C)=O)[C@H](OC(C)=O)[C@H]1CC=CC(=O)O1` [BORONOLIDE]: the EC50 with A-431 was 6.5 µg/mL (≈ 17.5 µM); in assay [1] it was 2.8 µg/mL (≈ 7.56 µM); in the assay with KB it was 4 µg/mL (≈ 10.8 µM); in assay [3], 3.9 µg/mL (≈ 10.5 µM); with LNCaP it was 3.2 µg/mL (≈ 8.64 µM); in the assay with HT-1080, 4.5 µg/mL (≈ 12.1 µM). The EC50 in the assay with P388 is 1 µg/mL (≈ 2.7 µM); in the assay on SK-MEL-2, 3.3 µg/mL (≈ 8.91 µM); in assay [5] it was 8.6 µg/mL (≈ 23.2 µM); in the assay on ZR-75-1, 8.7 µg/mL (≈ 23.5 µM). The outcome in the assay with Staphylococcus aureus [2] and with Bacillus subtilis [4] was inactive.

Usually MIC stands for the lowest concentration found to suppress growth. The low end stands for inhibition by little substance, the high end for a need for much substance. Regarding `CC(=O)O[C@H](/C=C\[C@H]1CC=CC(=O)O1)C[C@@H](OC(C)=O)[C@H](C)OC(C)=O` [HYPTOLIDE], the outcome in the assay with Escherichia coli [6], in the assay with Staphylococcus aureus [2], with Candida albicans [7], with Bacillus subtilis [4] and with Pseudomonas aeruginosa [13] was inactive. Also, the EC50 amounted to 3.7 µg/mL (≈ 10 µM) in the assay on A-431; 2.4 µg/mL (≈ 6.51 µM) in assay [1]; 3.6 µg/mL (≈ 9.77 µM) with KB; 4.9 µg/mL (≈ 13.3 µM) in [3]; 7.5 µg/mL (≈ 20.4 µM) with LNCaP; 9.6 µg/mL (≈ 26.1 µM) with HT-1080. Further, the EC50 with P388 worked out at 1.6 µg/mL (≈ 4.34 µM); with SK-MEL-2, 12.2 µg/mL (≈ 33.1 µM); in [5], 4.5 µg/mL (≈ 12.2 µM); with ZR-75-1, 6.4 µg/mL (≈ 17.4 µM). Besides, the zone of inhibition at 1000 µg/mL in the assay on Bacillus subtilis [8] came out at 5 mm. The MIC against Candida albicans [9] was more than 500 µg/mL; against Escherichia coli [10], more than 500 µg/mL; against Staphylococcus aureus [11] it was more than 100 µg/mL; against Pseudomonas aeruginosa [12], more than 500 µg/mL; with Bacillus subtilis [14], 100 µg/mL (≈ 271 µM).
